Measurements from ChEMBL document CHEMBL4049455, “Discovery of a B-Cell Lymphoma 6 Protein-Protein Interaction Inhibitor by a Biophysics-Driven Fragment-Based Approach” (J Med Chem, 2017).
pKd: −log10 of the molar value. Values belong to the compound of their own block, whether it stands above or below them. Active and inactive are the calls of the source. The calls are words filed in the database; no cut-off is given here.

Key:
[1] = target: T1, B-cell lymphoma 6 protein (Homo sapiens, UniProt P41182); assay: Binding affinity to recombinant RED-NHS labeled BCL6 BTB domain (unknown origin) expressed in Escherichia coli BL21 (DE3) after 10 mins by microscale thermophoresis method
[2] = target: T1, B-cell lymphoma 6 protein; assay: Binding affinity to captured wild-type human biotinylated Avi-tagged BCL6 BTB domain (5 to 129 amino acid residues) expressed in Escherichia coli BL21 (DE3) by SPR analysis
[3] = tested on: B-cell lymphoma 6 protein (Homo sapiens), P41182 [C8Q,C67R,C84N]; assay: Inhibition of BCoR peptide binding to human biotinylated His/Avi/SUMO/FLAG-tagged BCL6 BTB domain (5 to 129 amino acid residues) C8Q/C67R/C84N triple mutant expressed in Escherichia coli BL21 (DE3) by SPR competition assay
[4] = tested on: B-cell lymphoma 6 protein (Homo sapiens), P41182 [C8Q,C67R,C84N]; assay: Binding affinity to human biotinylated His/Avi/SUMO/FLAG-tagged BCL6 BTB domain (5 to 129 amino acid residues) C8Q/C67R/C84N triple mutant expressed in Escherichia coli BL21 (DE3) by STD-NMR spectroscopy
Procedure, shortened: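 STD-NMR was run on a sample of 400 μM ligand with 20 μM BCL6 BTB at 15 °C, using 32 scans. On- and off-resonance saturation was at 0.4 and 30 ppm, with 2.0 s total saturation. Binding was read as signal decrease on on-resonance irradiation.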

[5] = target: T1, B-cell lymphoma 6 protein; assay: Binding affinity to 6His-tagged human BCL6 BTB domain (7 to 128 amino acid residues) expressed in Escherichia coli Rosetta (DE3) after 1 min by fluorescence polarization assay
[6] = target: T1, B-cell lymphoma 6 protein; assay: Binding affinity to wild-type human biotinylated Avi-tagged BCL6 BTB domain (5 to 129 amino acid residues) expressed in Escherichia coli BL21 (DE3) using 1 % DMSO by SPR analysis
Procedure, shortened: (§1)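 SPR (Biacore 4000) binding of BCoR peptide to immobilized wild-type or Cys-mutant BTB in running buffer containing 1%, 3% or 5% DMSO. Peptide ran from a top concentration of 100 μM in 2-fold dilutions. KD and Rmax were fitted from equilibrium response against peptide concentration.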

[7] = target: T2, B-cell lymphoma 6 protein (Homo sapiens, UniProt P41182, C67R/C84N/C8Q); assay: (§2) Binding affinity to human biotinylated Avi-tagged BCL6 BTB domain C8Q/C67R/C84N triple mutant expressed in Escherichia coli BL21 (DE3) using 5 % DMSO by SPR analysis; procedure, shortened: as §1
[8] = tested on: B-cell lymphoma 6 protein (Homo sapiens), P41182 [C8Q,C67R,C84N]; assay: as §2; procedure, shortened: as §1
[9] = target: T1, B-cell lymphoma 6 protein; assay: Binding affinity to wild-type human biotinylated Avi-tagged BCL6 BTB domain (5 to 129 amino acid residues) expressed in Escherichia coli BL21 (DE3) using 3 % DMSO by SPR analysis; procedure, shortened: as §1
[10] = target: T1, B-cell lymphoma 6 protein; assay: Binding affinity to coupled wild-type human biotinylated Avi-tagged BCL6 BTB domain (5 to 129 amino acid residues) expressed in Escherichia coli BL21 (DE3) by SPR analysis
Procedure, shortened: (§3)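 Biacore 4000 SPR. Biotinylated BTB (mutant or wild-type) was captured, and wild-type was also amine-coupled on a separate spot, with NeutrAvidin detected as a reference spot. Responses were referenced between spots. Fragments were run from a top concentration of 1 mM in 2-fold dilutions. KD came from equilibrium response plotted against concentration, with BCoR peptide (100 μM) as the positive control.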

[11] = target: T1, B-cell lymphoma 6 protein; assay: Binding affinity to wild-type human biotinylated Avi-tagged BCL6 BTB domain (5 to 129 amino acid residues) expressed in Escherichia coli BL21 (DE3) using 5 % DMSO by SPR analysis; procedure, shortened: as §1
[12] = target: T2, B-cell lymphoma 6 protein; assay: (§4) Binding affinity to human biotinylated Avi-tagged BCL6 BTB domain C8Q/C67R/C84N triple mutant expressed in Escherichia coli BL21 (DE3) using 1 % DMSO by SPR analysis; procedure, shortened: as §1
[13] = tested on: B-cell lymphoma 6 protein (Homo sapiens), P41182 [C8Q,C67R,C84N]; assay: as §4; procedure, shortened: as §1
[14] = target: T2, B-cell lymphoma 6 protein; assay: Binding affinity to captured human biotinylated Avi-tagged BCL6 BTB domain (5 to 129 amino acid residues) C8Q/C67R/C84N triple mutant expressed in Escherichia coli BL21 (DE3) by SPR analysis; procedure, shortened: as §3
[15] = target: T2, B-cell lymphoma 6 protein; assay: (§5) Binding affinity to human biotinylated Avi-tagged BCL6 BTB domain C8Q/C67R/C84N triple mutant expressed in Escherichia coli BL21 (DE3) using 3 % DMSO by SPR analysis; procedure, shortened: as §1
[16] = tested on: B-cell lymphoma 6 protein (Homo sapiens), P41182 [C8Q,C67R,C84N]; assay: as §5; procedure, shortened: as §1

Compound: Nc1nccc(Nc2ccccc2)n1
pKd [2]: 2.52

Compound: O=C1Cc2cc(Nc3ncncc3Cl)ccc2N1
pKd [2]: 5.03

Compound: Nc1ncc(F)c(Nc2ccccc2)n1
pKd [2]: 3.74

Compound: Nc1ncnc(Nc2ccccc2)n1
inhibition [3]: Active | Activity [4]: Active

The remaining lines, values ahead:

pKd [1]: 3.89
Compound: O=C(O)CC(C(=O)O)N1C(=O)/C(=C2/C(=O)Nc3ccc(Br)cc32)SC1=S (stereo not drawn)

pKd [5]: 3.00
Compound: CO[C@H]1/C=C/O[C@@]2(C)Oc3c(C)c(O)c4c(O)c(cc(O)c4c3C2=O)NC(=O)/C(C)=C\C=C\[C@H](C)[C@H](O)[C@@H](C)[C@@H](O)[C@@H](C)[C@H](OC(C)=O)[C@@H]1C [RIFAMYCIN]

pKd [6]: 5.12 | Rmax [6]: 245 RU | pKd [7]: 4.60 | Rmax [8]: 304 RU | pKd [9]: 5.03 | Rmax [9]: 242 RU | pKd [10]: 4.85 | pKd [11]: 4.92 | Rmax [11]: 243 RU | pKd [12]: 4.77 | Rmax [13]: 311 RU | pKd [14]: 4.40 | Activity [2]: Dose-dependent effect | pKd [2]: 4.77 | pKd [15]: 4.68 | Rmax [16]: 302 RU
Compound: Ac-RSEIISTAPSSWVVPPK-OH
